The record followed here is ChEMBL document CHEMBL1806376, “Synthesis and biological properties of macrolactam analogs of the natural product macrolide (-)-A26771B” (2011).

Common to all, as to type: functional
For experiment [1], the system named is Escherichia coli. The experiment in a line: Antibacterial activity against Escherichia coli ATCC 25922 by broth microdilution method. The essentials: (§1)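 MIC values determined by broth microdilution following the CLSI method.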
The subject of experiment [2] is Enterococcus faecalis. The experiment in a line: Antibacterial activity against Enterococcus faecalis ATCC 29212 by broth microdilution method. The essentials: as §1
For experiment [3], the system named is Enterococcus faecium. The experiment in a line: Antibacterial activity against Enterococcus faecium 1 by broth microdilution method. The gist of the method:
as §1

Experiment [4] relates to Haemophilus influenzae. The experiment in a line: Antibacterial activity against Haemophilus influenzae ATCC 31517 by broth microdilution method. Particulars: Haemophilus influenzae, ATCC 31517; read-out: MIC. The gist of the method:
as §1

Experiment [5] relates to Haemophilus influenzae. As to the kind of experiment: Antibacterial activity against efflux knock-out Haemophilus influenzae LS2 by broth microdilution method. Particulars: Haemophilus influenzae, LS2; read-out: MIC. The gist of the method: as §1
Experiment [6] relates to Pseudomonas aeruginosa. The experiment in a line: Antibacterial activity against Pseudomonas aeruginosa ATCC 27853 by broth dilution method. The gist of the method: as §1
Experiment [7] relates to Staphylococcus aureus. As to the kind of experiment: Antibacterial activity against Staphylococcus aureus ATCC 13709 by broth microdilution method. The following applies: Staphylococcus aureus, ATCC 13709; read-out: MIC. The essentials: as §1
Experiment [8] deals with Staphylococcus aureus. The experiment in a line: Antibacterial activity against methicillin-resistant Staphylococcus aureus Sa2 by broth microdilution method. Particulars: Staphylococcus aureus, Sa2; read-out: MIC. The essentials:
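Broth microdilution run according to the CLSI method.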

The test system of experiment [9] is Staphylococcus aureus. As to the kind of experiment: Antibacterial activity against Staphylococcus aureus ATCC 25923 by broth microdilution method. Particulars: Staphylococcus aureus, ATCC 25923; read-out: MIC. The gist of the method: as §1
The test system of experiment [10] is Staphylococcus aureus. The experiment in a line: Antibacterial activity against Staphylococcus aureus ATCC 25923 by broth microdilution method in presence of 10% human serum. Particulars: Staphylococcus aureus, ATCC 25923; read-out: MIC. The gist of the method:
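MIC determined by broth microdilution per the CLSI method, with 10% human serum added to the medium.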

For experiment [11], the system named is Staphylococcus aureus. As to the kind of experiment: Antibacterial activity against Staphylococcus aureus oxford by broth microdilution method. The following applies: Staphylococcus aureus, oxford; read-out: MIC. The gist of the method:
as §1

The subject of experiment [12] is Streptococcus pneumoniae. The experiment in a line: Antibacterial activity against Streptococcus pneumoniae ATCC 49619 by broth microdilution method. The following applies: Streptococcus pneumoniae, ATCC 49619; read-out: MIC. The gist of the method:
as §1

Experiment [13] deals with Streptococcus pneumoniae. The experiment in a line: Antibacterial activity against Streptococcus pneumoniae Pen9 IV381-221 by broth microdilution method. Particulars: Streptococcus pneumoniae, Pen9 IV381-221; read-out: MIC. The gist of the method:
as §1

Setting [14] is: Enterococcus faecalis, ATCC 29212, read-out: MIC.
Setting [15] is: Enterococcus faecium, 1, read-out: MIC.

≈ marks a conversion by molar mass, not a printed value.

Consider `Cc1nc2c([nH]1)CCCCCCCCC[C@@H](C)OC(=O)/C=C/2`, for which the MIC was > 64 µg/mL in experiment [1]; 32 µg/mL (≈ 105 µM) in [2] (setting [14]); 16 µg/mL (≈ 52.6 µM) in experiment [3] (setting [15]); > 64 µg/mL in experiment [4]; 16 µg/mL (≈ 52.6 µM) in experiment [5]; > 64 µg/mL in experiment [6]. The MIC in [7] is 32 µg/mL (≈ 105 µM); in experiment [8], 32 µg/mL (≈ 105 µM); in experiment [9], 32 µg/mL (≈ 105 µM); in [10] it was > 64 µg/mL; in experiment [11], 32 µg/mL (≈ 105 µM); in experiment [12], 16 µg/mL (≈ 52.6 µM). The MIC in [13] was 8 µg/mL (≈ 26.3 µM).
In the case of `CC(=O)N(CCOc1ccccc1)C1CC(=O)[C@@H](OC(=O)CCC(=O)OC(C)(C)C)CCCCCCCCC[C@@H](C)OC1=O` (some centres undefined), the MIC in [1], in [2] (setting [14]), in experiment [3] (setting [15]), in [4], in experiment [5] and in experiment [6] was > 32 µg/mL throughout. Moreover, the MIC in experiment [7], in experiment [8], in [9], in [10], in experiment [11] and in experiment [12] was > 32 µg/mL in each case. Also, the MIC in [13] was > 32 µg/mL.
Turning to `COC1CCCCCCCCC[C@@H](C)NC(=O)/C=C/C1=O` (single isomer, unassigned; diastereomer 1), the MIC in [1] was > 64 µg/mL; in experiment [2], 2 µg/mL (≈ 6.77 µM); in experiment [3] it was 0.5 µg/mL (≈ 1.69 µM); in experiment [4], 2 µg/mL (≈ 6.77 µM); in experiment [5], 0.25 µg/mL (≈ 0.846 µM); in experiment [6] it was > 64 µg/mL. The MIC amounted to 1 µg/mL (≈ 3.38 µM) in experiment [7]; 1 µg/mL (≈ 3.38 µM) in [8]; 1 µg/mL (≈ 3.38 µM) in experiment [9]; 8 µg/mL in [10]; 1 µg/mL (≈ 3.38 µM) in [11]; 2 µg/mL (≈ 6.77 µM) in experiment [12]. For the same compound, the MIC in [13] turned out to be 8 µg/mL (≈ 27.1 µM).
